The test system of series [1] is RS4-11. Briefly: Antiproliferative activity against human RS4:11 cells assessed as growth inhibition at 20 uM after 48 hrs by CCK-8 assay relative to control. The format is functional. The following applies: RS4-11, 48 h, read-out: GI. The essentials:
(§1)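 Single-dose screen at 20 μM in RS4;11 (human ALL), HL-60 (human promyelocytic leukemia) and HEK293T (normal-cell model). Cells exposed 48 h, viability read by CCK-8, growth inhibition ratio expressed relative to control.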

Series [2] concerns HL-60. The series is described as follows: Antiproliferative activity against human HL60 cells assessed as growth inhibition at 20 uM after 48 hrs by CCK-8 assay relative to control. The format is functional. The settings on record: HL-60, 48 h, read-out: GI. The essentials: as §1
(Tetrazolium dyes change colour on reduction, which living cells bring about.)

The nature of series [3]: Cytotoxicity against HEK293T cells assessed as growth inhibition at 20 uM after 48 hrs by CCK8 assay relative to control. The format is cell-based, HEK-293T. The settings on record: human, HEK293T cells; read-out: GI. Put shortly:
as §1

The test system of series [4] is RS4-11. Briefly: Antiproliferative activity against human RS4:11 cells assessed as growth inhibition after 48 hrs by CCK-8 assay. The following applies: RS4-11, 48 h. It counts as functional, cell-based.
Series [5] concerns HL-60. Briefly: Antiproliferative activity against human HL60 cells assessed as growth inhibition after 48 hrs by CCK-8 assay. The format is functional, cell-based. The following applies: HL-60, 48 h.
Series [6] deals with HEK-293T. The series is described as follows: Cytotoxicity against human HEK293T cells assessed as growth inhibition after 48 hrs by CCK8 assay. The format is cell-based.
The test system of series [7] is RS4-11. The series is described as follows: Induction of apoptosis in human RS4:11 cells assessed as viable cells at 40 uM after 48 hrs by Annexin-V and 7-AAD staining based flow cytometric analysis (reference value: 94.06%). The settings on record: RS4-11, 48 h, read-out: Activity. The format is functional. For orientation: A flow cytometer gives signals particle by particle.

For series [8], the system named is RS4-11. Briefly: Induction of apoptosis in human RS4:11 cells assessed as early apoptotic cells at 40 uM after 48 hrs by Annexin-V and 7-AAD staining based flow cytometric analysis (reference value: 2.56%). It counts as functional.
Series [9] relates to RS4-11. Briefly: Induction of apoptosis in human RS4:11 cells assessed as late apoptotic cells at 40 uM after 48 hrs by Annexin-V and 7-AAD staining based flow cytometric analysis (reference value: 2.71%). It counts as functional.
Series [10] concerns RS4-11. Briefly: Induction of apoptosis in human RS4:11 cells assessed as necrotic cells at 40 uM after 48 hrs by Annexin-V and 7-AAD staining based flow cytometric analysis (reference value: 0.67%). The format is functional.
In series [11] the test system is RS4-11. Briefly: Induction of mitochondrial membrane potential loss in human RS4:11 cells at 40 uM after 48 hrs by MitoSense Red staining based fluorescence assay. The format is functional, cell-based. Put shortly:
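RS4;11 cells exposed 48 h at 5–40 μM, DMSO as negative control. Stained with MitoSense Red and analysed by flow cytometry. Loss of mitochondrial membrane potential is read as a drop in Red2 fluorescence.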

Series [12] concerns RS4-11. Briefly: Induction of apoptosis in human RS4:11 cells assessed as PARP degradation at 2.5 to 40 uM after 48 hrs by Western blot analysis. It counts as functional, cell-based. The essentials: (§2)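 RS4;11 cells treated 48 h at concentrations from 2.5 to 40 μM, DMSO as negative control. Western blot for full-length PARP (116 kDa) and cleaved PARP (89 kDa), plus cleaved caspase-3 and cleaved caspase-9.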
(Immunoblotting shows a protein as a band on a membrane.)

For series [13], the system named is RS4-11. The series is described as follows: Induction of apoptosis in human RS4:11 cells assessed as increase in cleaved PARP protein expression at 2.5 to 40 uM after 48 hrs by Western blot analysis. It counts as functional, cell-based. The essentials: as §2
The test system of series [14] is RS4-11. The series is described as follows: Induction of apoptosis in human RS4:11 cells assessed as increase in cleaved PARP protein expression after 48 hrs by Western blot analysis. The format is functional, cell-based. Put shortly: as §2
Series [15] deals with RS4-11. The series is described as follows: Induction of apoptosis in human RS4:11 cells assessed as increase in cleaved caspase-3 protein expression after 48 hrs by Western blot analysis. The format is functional, cell-based. Put shortly: as §2
Series [16] concerns RS4-11. Briefly: Induction of apoptosis in human RS4:11 cells assessed as increase in cleaved caspase-9 protein expression after 48 hrs by Western blot analysis. It counts as functional, cell-based. Put shortly:
as §2

The subject of series [17] is RS4-11. The series is described as follows: Antiproliferative activity against human RS4:11 cells assessed as growth inhibition at 1 uM after 48 hrs by CCK-8 assay relative to control. The format is functional. The following applies: RS4-11, 48 h, read-out: GI. Put shortly: (§3)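 Positive-control reference compound run at 1 μM alongside the 20 μM screen. CCK-8 viability after 48 h exposure, inhibition ratio relative to control.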

Series [18] deals with HL-60. The series is described as follows: Antiproliferative activity against human HL60 cells assessed as growth inhibition at 1 uM after 48 hrs by CCK-8 assay relative to control. The format is functional. The settings on record: HL-60, 48 h, read-out: GI. The essentials: as §3
In series [19] the test system is RS4-11. The series is described as follows: Induction of apoptosis in human RS4:11 cells assessed as viable cells at 0.5 uM after 48 hrs by Annexin-V and 7-AAD staining based flow cytometric analysis (reference value: 94.06%). It counts as functional. The settings on record: RS4-11, 48 h, read-out: Activity.
Series [20] deals with RS4-11. The series is described as follows: Induction of apoptosis in human RS4:11 cells assessed as early apoptotic cells at 0.5 uM after 48 hrs by Annexin-V and 7-AAD staining based flow cytometric analysis (reference value: 2.56%). The format is functional.
Series [21] has as its system RS4-11. Briefly: Induction of apoptosis in human RS4:11 cells assessed as late apoptotic cells at 0.5 uM after 48 hrs by Annexin-V and 7-AAD staining based flow cytometric analysis (reference value: 2.71%). The format is functional.
Series [22] has as its system RS4-11. Briefly: Induction of apoptosis in human RS4:11 cells assessed as necrotic cells at 0.5 uM after 48 hrs by Annexin-V and 7-AAD staining based flow cytometric analysis (reference value: 0.67%). The format is functional.

Activity calls are given as the source filed them. The calls are words filed in the database; no cut-off is given here. Bounds are passed on as bounds.

For `COc1ccc(S(=O)(=O)Oc2ccccc2/C=C(\C#N)C(=O)Nc2nnc(Cc3ccc(Cl)cc3)s2)cc1`, the inhibition of growth at 20 µM was 77% in [1] and 99% in series [2]. The inhibition at 48 h, 20 µM in [3] is 26%. In addition, the IC50 (in general, the concentration that gives 50% inhibition) was 1.25 µM in series [4], 4.36 µM in series [5] and more than 50 µM in series [6]. Further, the viability at 40 µM in [7] worked out at 16.2%. Further, the Activity in series [8] was 5%; in series [9], 76.08%; in [10], 2.68%; in series [14], “Dose-dependent effect”; in [15] it was “Dose-dependent effect”; in series [16] it was “Dose-dependent effect”. Besides, the result in [11], in series [12] and in series [13] was Active.
Take `COc1ccc(Cc2nnc(NC(=O)/C(C#N)=C/c3ccccc3OS(=O)(=O)c3ccc(OC)cc3)s2)cc1`: the inhibition of growth at 20 µM in series [1] was determined as 78%; in series [2], 100%. The inhibition at 48 h, 20 µM in series [3] worked out at 30%. Further, the IC50 in [4] is 0.84 µM; in [5], 3.12 µM; in [6], more than 50 µM. In addition, in series [7], the viability at 40 µM stood at 19.7%. In addition, the Activity in series [8] was 5.07%; in series [9], 72.63%; in [10], 2.58%; in series [14], “Dose-dependent effect”; in [15], “Dose-dependent effect”; in series [16] it was “Dose-dependent effect”. Also, the outcome in [11], in [12] and in series [13] was Active.
In the case of `CC1(C)CCC(CN2CCN(c3ccc(C(=O)NS(=O)(=O)c4ccc(NCC5CCOCC5)c([N+](=O)[O-])c4)c(Oc4cnc5[nH]ccc5c4)c3)CC2)=C(c2ccc(Cl)cc2)C1` [VENETOCLAX], the inhibition of growth at 1 µM is 95% in series [17] and 98% in series [18]. The viability at 0.5 µM in [19] turned out to be 2.71%. In addition, the Activity in [20] is recorded as 11.91%; in series [21], 83.27%; in series [22], 2.11%.
`COc1ccc(S(=O)(=O)Oc2ccccc2/C=C(\C#N)C(=O)Nc2nnc(Cc3ccc(F)cc3)s2)cc1`: the inhibition of growth at 20 µM came out at 76% in series [1] and 100% in series [2]. In addition, the inhibition at 48 h, 20 µM in series [3] amounted to 20%. In addition, the IC50 in [4] was 1.21 µM; in [5], 4.05 µM; in series [6], more than 50 µM. In addition, the viability at 40 µM in series [7] amounted to 30.2%. The Activity in [8] was 5.88%; in [9] it was 61.84%; in series [10], 2.07%; in series [14] it was “Dose-dependent effect”; in series [15], “Dose-dependent effect”; in [16], “Dose-dependent effect”. Moreover, the result in [11], in series [12] and in [13] was Active.

Values taken from ChEMBL document CHEMBL4627348, “Synthesis of (1,3,4-thiadiazol-2-yl)-acrylamide derivatives as potential antitumor agents against acute leukemia cells” (Bioorg Med Chem Lett, 2020).
